# Experimental data pooled from the literature.
# Compare with care: the assays were run in different laboratories.
Structure (SMILES),tested on,assay,system,setting,measurement,value
Cl.N[C@@H]1CCN(c2cc(C(=O)NCC(=O)O)ccc2NC(=O)c2cc(Br)c(Br)[nH]2)C1,Klebsiella pneumoniae,"microbial growth, broth dilution",ATCC700603,,MIC,> 32 µg/mL
C=CC(=O)NC1CCN(c2ncc3ncnc(Nc4ccc(Oc5ccc6c(c5)ncn6C)c(C)c4)c3n2)CC1,LS180,cell growth or viability,,,EC50,5480 nM
COc1ccc(COC[C@@](O)(CNCc2ccccc2)[C@@H]2CC[C@@H](C)C[C@H]2OCc2ccc(OC)cc2)cc1,A2780,"cell growth or viability, MTT",,"30 µM, 72 h",inhibition,100%
CN[C@H](CC(C)C)C(=O)N[C@H]1C(=O)N[C@@H](CC(N)=O)C(=O)N[C@H]2C(=O)N[C@H]3C(=O)N[C@H](C(=O)N[C@H](C(=O)O)c4cc(O)cc(O)c4-c4cc3ccc4O)[C@H](O)c3ccc(c(Cl)c3)Oc3cc2cc(c3O[C@@H]2O[C@H](CO)[C@@H](O)[C@H](O)[C@H]2O[C@H]2C[C@](C)(N)[C@H](O)[C@H](C)O2)Oc2ccc(cc2Cl)[C@H]1O,Streptococcus pneumoniae,microbial growth,ATCC49619,,MIC,0.25 µM
COc1ccc(CNC[C@](O)(COCc2ccc(F)cc2)[C@@H]2CC[C@@H](C)C[C@H]2OCc2ccc(F)cc2)cc1,A2780,"cell growth or viability, MTT",,"10 µM, 72 h",inhibition,93.8%
NC(=O)c1ccc(Oc2ccc(C(=O)C(Cl)Cl)cc2[N+](=O)[O-])cc1,NCI-H1650,"cell growth or viability, MTT",,2.5 µM,inhibition,59.3%
COc1cccc2c1C(=O)c1c(O)c3c(c(O)c1C2=O)C[C@@](O)(C(=O)CO)C[C@@H]3O[C@H]1C[C@H](N)[C@H](O)[C@H](C)O1,Caco-2,"cell growth or viability, MTT",,"12.5 µg/mL, 48 h, serum-free",viability,40.5%
C[C@@H]1CC[C@@H]([C@](C)(O)CNCc2cccc3ccccc23)[C@H](OCc2ccccc2)C1,A2780,"cell growth or viability, MTT",,"30 µM, 72 h",inhibition,94.2%
C=C(F)C(=O)N1CCN(c2nc(OC[C@@H]3CCCN3C)nc3c2CCN(c2cccc4cccc(Cl)c24)C3)C[C@@H]1CC#N,NCI-H2122,"cell growth or viability, ATP luminescence",,,IC50,192 nM
CO[C@@H]1[C@@H](OC(N)=O)[C@@H](O)[C@H](Oc2ccc3c(O)c(NC(=O)c4ccc(O)c(CC=C(C)C)c4)c(=O)oc3c2C)OC1(C)C,Klebsiella pneumoniae,"microbial growth, broth dilution",ATCC10031,,MIC,0.5 µg/mL
COc1ccc(CNC[C@](O)(COCc2ccc(OC)cc2)[C@@H]2CC[C@@H](C)C[C@H]2OCc2ccc(OC)cc2)cc1,A2780,"cell growth or viability, MTT",,"10 µM, 72 h",inhibition,98.7%
Cc1[nH]c(C(=O)Nc2ccc(C(=O)NCC(=O)O)cc2N2CCN(C(=O)OC(C)(C)C)CC2)c(Cl)c1Cl,Klebsiella pneumoniae,"microbial growth, broth dilution",ATCC700603,,MIC,> 32 µg/mL
C[C@@H]1CC[C@@H]([C@](C)(O)CNCc2cccc(F)c2)[C@H](OCc2ccccc2)C1,A2780,"cell growth or viability, MTT",,"10 µM, 72 h",inhibition,30.6%
Cc1[nH]c(C(=O)Nc2ccc(C(=O)NCC(=O)O)cc2N2CC[C@@H](NC(=O)OC(C)(C)C)C2)c(Cl)c1Cl,Klebsiella pneumoniae,"microbial growth, broth dilution",ATCC700603,,MIC,> 32 µg/mL
CC(=O)Nc1ccc(Oc2ccc(C(=O)C(Cl)Cl)cc2[N+](=O)[O-])cc1Cl,NCI-H1650,"cell growth or viability, MTT",,2.5 µM,inhibition,77.8%
